ChEMBL document CHEMBL4038330, “Discovery of Potent Orally Active Protease-Activated Receptor 1 (PAR1) Antagonists Based on Andrographolide” (J Med Chem, 2017)

How the values were obtained:
[1] = system: Platelet; assay: Effect on collagen-stimulated platelet aggregation in human platelet-rich plasma up to 10 uM preincubated for 20 mins followed by collagen stimulation measured after 5 mins by aggregometric analysis; assay type: ADME, cell-based
Summary of the method: (§1)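 Human platelet-rich plasma stimulated with TRAP 15 µM, ADP 10 µM or collagen 5 µg/mL. ADP and collagen tests went up to 10 µM compound. Three separate experiments per agonist. Mean IC50 taken from IC50s of the independent experiments; values given as median ± SD.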

[2] = system: Rattus norvegicus; assay: Toxicity in Wistar rat assessed as behavioral abnormalities at 1 mg/kg, iv measured up to 24 hrs post dose; assay type: organism-based; conditions: in vivo
Summary of the method: (§2)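 Male Wistar rats given 1 mg/kg iv or 5 mg/kg intragastrically. Behaviour observed for abnormalities over the 24 h sampling period.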

[3] = system: Cavia porcellus; assay: In vivo antagonist activity at PAR1 in guinea pig assessed as inhibition of thrombin-stimulated platelet aggregation at 30 mg/kg, po pretreated for 2 hrs followed by thrombin stimulation measured after 5 mins; assay type: functional
[4] = Tmax in Wistar rat at 5 mg/kg, po measured up to 24 hrs post dose by HPLC-MS/MS analysis; assay type: ADME, organism-based; conditions: in vivo
Summary of the method: (§3)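 Male Wistar rats, n = 6 per group, given 1 mg/kg intravenously or 5 mg/kg intragastrically. Blood concentrations followed over 24 h. Non-compartmental analysis; values as median ± SD. Bioavailability from oral versus intravenous exposure.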

[5] = system: Platelet; assay: Effect on ADP-stimulated platelet aggregation in human platelet-rich plasma up to 10 uM preincubated for 20 mins followed by ADP stimulation measured after 5 mins by aggregometric analysis; assay type: ADME, cell-based; summary of the method: as §1
[6] = system: collagen-stimulated platelet aggregation; assay: Toxicity in guinea pig assessed as inhibition of collagen-stimulated platelet aggregation at 10 mg/kg, po pretreated for 2 hrs followed by collagen stimulation measured after 5 mins; assay type: organism-based, Cavia porcellus; conditions: in vivo
[7] = system: Rattus norvegicus; assay: VRT (0 to infinity) in Wistar rat at 5 mg/kg, po measured up to 24 hrs post dose by HPLC-MS/MS analysis; assay type: ADME, organism-based; conditions: in vivo
[8] = system: Cavia porcellus; assay: In vivo antagonist activity at PAR1 in guinea pig assessed as inhibition of thrombin-stimulated platelet aggregation at 10 mg/kg, po pretreated for 2 hrs followed by thrombin stimulation measured after 5 mins; assay type: functional
[9] = Apparent clearance in Wistar rat at 5 mg/kg, po measured up to 24 hrs post dose by HPLC-MS/MS analysis; assay type: ADME, organism-based; conditions: in vivo, read-out: CL(app) (converted); summary of the method: as §3
[10] = AUC (0 to infinity) in Wistar rat at 1 mg/kg, iv administered as bolus dose measured up to 24 hrs post dose by HPLC-MS/MS analysis; assay type: ADME, organism-based; parameters: dose 1 mg/kg, time infinity, route intravenous; conditions: in vivo
Summary of the method: (§4)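 Male Wistar rats, n = 6 per group, dosed intragastrically at 5 mg/kg or intravenously at 1 mg/kg. Blood concentrations followed over 24 h. Parameters from non-compartmental analysis, reported as median ± SD.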

[11] = MRT (0 to infinity) in Wistar rat at 1 mg/kg, iv administered as bolus dose measured up to 24 hrs post dose by HPLC-MS/MS analysis; assay type: ADME, organism-based; conditions: in vivo; summary of the method: as §3
[12] = system: Rattus norvegicus; assay: AUMC (0 to infinity) in Wistar rat at 1 mg/kg, iv administered as bolus dose measured up to 24 hrs post dose by HPLC-MS/MS analysis; assay type: ADME, organism-based; conditions: in vivo; summary of the method: as §3
[13] = Oral bioavailability in Wistar rat at 5 mg/kg measured up to 24 hrs post dose by HPLC-MS/MS analysis; assay type: ADME, organism-based; conditions: in vivo; summary of the method: as §3
[14] = Tmax in Wistar rat at 1 mg/kg, iv administered as bolus dose measured up to 24 hrs post dose by HPLC-MS/MS analysis; assay type: ADME, organism-based; conditions: in vivo; summary of the method: as §3
[15] = system: Rattus norvegicus; assay: VRT (0 to infinity) in Wistar rat at 1 mg/kg, iv administered as bolus dose measured up to 24 hrs post dose by HPLC-MS/MS analysis; assay type: ADME, organism-based; conditions: in vivo
[16] = Cmax in Wistar rat at 1 mg/kg, iv administered as bolus dose measured up to 24 hrs post dose by HPLC-MS/MS analysis; assay type: ADME, organism-based; parameters: dose 1 mg/kg, route intravenous; conditions: in vivo; summary of the method: as §3
[17] = system: Cavia porcellus; assay: In vivo antagonist activity at PAR1 in guinea pig assessed as inhibition of TRAP-stimulated platelet aggregation at 30 mg/kg, po pretreated for 2 hrs followed by TRAP stimulation measured after 5 mins; assay type: functional
[18] = system: Plasma; assay: Drug metabolism in Wistar rat plasma assessed as [M2+O-2H] metabolite formation at 5 mg/kg, po administered as single dose measured at 3 hrs post dose by LC-HRMS analysis; assay type: ADME, organism-based; conditions: in vivo
Summary of the method: (§5)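 Rats dosed orally at 10 mg/kg or 5 mg/kg. Plasma taken at 3.0 h after dosing. Parent and metabolites detected by extracted ion chromatograms.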

[19] = system: Plasma; assay: Drug metabolism in Wistar rat plasma assessed as [M2+O] metabolite formation at 5 mg/kg, po administered as single dose measured at 3 hrs post dose by LC-HRMS analysis; assay type: ADME, organism-based; conditions: in vivo; summary of the method: as §5
[20] = system: Plasma; assay: Stability in Wistar rat assessed as parent compound level in plasma at 5 mg/kg, po administered as single dose measured at 3 hrs post dose by LC-HRMS analysis; assay type: ADME, organism-based; conditions: in vivo; summary of the method: as §5
[21] = system: Rattus norvegicus; assay: Apparent volume of distribution in Wistar rat at 5 mg/kg, po measured up to 24 hrs post dose by HPLC-MS/MS analysis; assay type: ADME, organism-based; conditions: in vivo; summary of the method: as §3
[22] = Cmax in Wistar rat at 5 mg/kg, po measured up to 24 hrs post dose by HPLC-MS/MS analysis; assay type: ADME, organism-based; parameters: dose 5 mg/kg, route oral; conditions: in vivo; summary of the method: as §3
[23] = Apparent clearance in Wistar rat at 1 mg/kg, iv administered as bolus dose measured up to 24 hrs post dose by HPLC-MS/MS analysis; assay type: ADME, organism-based; conditions: in vivo, read-out: CL(app) (converted); summary of the method: as §3
[24] = system: Cavia porcellus; assay: In vivo antagonist activity at PAR1 in guinea pig assessed as inhibition of TRAP-stimulated platelet aggregation at 10 mg/kg, po pretreated for 2 hrs followed by TRAP stimulation measured after 5 mins; assay type: functional
[25] = Apparent terminal half life in Wistar rat at 1 mg/kg, iv administered as bolus dose measured up to 24 hrs post dose by HPLC-MS/MS analysis; assay type: ADME, organism-based; conditions: in vivo, read-out: betat1/2(app) (converted); summary of the method: as §3
[26] = system: Rattus norvegicus; assay: Toxicity in Wistar rat assessed as body weight at 5 mg/kg, po measured up to 24 hrs post dose; assay type: organism-based; conditions: in vivo
[27] = system: ADP-stimulated platelet aggregation; assay: Toxicity in guinea pig assessed as inhibition of ADP-stimulated platelet aggregation at 30 mg/kg, po pretreated for 2 hrs followed by ADP stimulation measured after 5 mins; assay type: organism-based, Cavia porcellus; conditions: in vivo
[28] = system: Rattus norvegicus; assay: Toxicity in Wistar rat assessed as behavioral abnormalities at 5 mg/kg, po measured up to 24 hrs post dose; assay type: organism-based; conditions: in vivo; summary of the method: as §2
[29] = Apparent terminal half life in Wistar rat at 5 mg/kg, po measured up to 24 hrs post dose by HPLC-MS/MS analysis; assay type: ADME, organism-based; conditions: in vivo, read-out: betat1/2(app) (converted); summary of the method: as §3
[30] = Apparent volume of distribution in Wistar rat at 1 mg/kg, iv administered as bolus dose measured up to 24 hrs post dose by HPLC-MS/MS analysis; assay type: ADME, organism-based; conditions: in vivo, read-out: Vd(app); summary of the method: as §3
[31] = system: collagen-stimulated platelet aggregation; assay: Toxicity in guinea pig assessed as inhibition of collagen-stimulated platelet aggregation at 30 mg/kg, po pretreated for 2 hrs followed by collagen stimulation measured after 5 mins; assay type: organism-based, Cavia porcellus; conditions: in vivo
[32] = AUC (0 to infinity) in Wistar rat at 5 mg/kg, po measured up to 24 hrs post dose by HPLC-MS/MS analysis; assay type: ADME, organism-based; parameters: dose 5 mg/kg, time infinity, route oral; conditions: in vivo; summary of the method: as §4
[33] = system: Rattus norvegicus; assay: Toxicity in Wistar rat assessed as body weight at 1 mg/kg, iv administered as bolus dose measured up to 24 hrs post dose; assay type: organism-based; conditions: in vivo; summary of the method: as §3

For `CC1CC[C@@H]2C(C)(C)[C@H](O)CC[C@@]2(C)[C@@H]1/C=C/c1ccc(-c2cccc(F)c2)cn1` (single isomer, unassigned), the Activity [1] was “Non-Toxic”, the Activity [2] was “Non-Toxic” and the inhibition in vivo at 30 mg/kg [3] was 99.8%. The Tmax [4] was 2.5 h, the Activity [5] was “Non-Toxic” and the inhibition at 5 min [6] was 5.5%. The VRT [7] was 25 ha2, the inhibition in vivo at 10 mg/kg [8] was 66.9% and the CL/F [9] was 75 mL/min/kg. It also gave an AUC(0-inf) [10] of 552 ng·h/mL, an MRT inf [11] of 2 h and an AUMC [12] of 1135 µg·h/L. For the same compound, the bioavailability [13] was 52.5%, the Tmax [14] was 1.2 min and the VRT [15] was 7.6 ha2. The Cmax [16] was 1730 ng/mL, the inhibition in vivo at 30 mg/kg [17] was 98.7% and the Drug metabolism [18] was “Metabolite_Detected”. For the same compound, the Drug metabolism [19] was “Metabolite_Detected”, the Stability [20] was “Stable” and the “Vd(app)” value [21] was 20 L/kg. For the same compound, the Cmax [22] was 229 ng/mL, the clearance [23] was 31.7 mL/min/kg and the inhibition in vivo at 10 mg/kg [24] was 87.6%. It also gave a half-life [25] of 120 min, an Activity [26] of 224 g and an inhibition at 5 min [27] of 4.5%. For the same compound, the Activity [28] was “Non-Toxic”, the half-life [29] was 186 min and the Vd [30] was 5.7 L/kg. For the same compound, the inhibition at 5 min [31] was 6.8%, the AUC(0-inf) [32] was 1450 ng·h/mL and the Activity [33] was 226 g.
